In ChEMBL document CHEMBL4402600, “Discovery of a Dual Tubulin Polymerization and Cell Division Cycle 20 Homologue Inhibitor via Structural Modification on Apcin” (J Med Chem, 2020):

Legend:
Type in all cases: functional, cell-based
A-375 = assay: Cytotoxicity in human A375 cells assessed as reduction in cell viability incubated for 48 hrs by MTT assay; conditions: A-375, 48 h
How it was run: (§1)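 Cells grown at 37°C, 5% CO₂ (HepG2, OVCAR-3, Caov-3 in DMEM + 10% FBS; A549, HeLa, A375, MCF-7 in RPMI 1640 + 10% FBS). Seeded at 4-5×10³/well in triplicate, adhered overnight, exposed to 0.03–300 μM (DMSO <0.1%) for 48 h. MTT added for 4 h, formazan dissolved in DMSO, absorbance read. IC50 from dose–response curves, mean ± SD of at least three independent experiments.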

OVCAR-3 = assay: Cytotoxicity in human OVCAR3 cells assessed as reduction in cell viability incubated for 48 hrs by MTT assay; conditions: OVCAR-3, 48 h; how it was run: as §1
HeLa = assay: Cytotoxicity in human HeLa cells assessed as reduction in cell viability incubated for 48 hrs by MTT assay; how it was run: as §1
Caov-3 cell line = assay: Cytotoxicity in human Caov3 cells assessed as reduction in cell viability incubated for 48 hrs by MTT assay; conditions: Caov-3, 48 h; how it was run: as §1
HepG2 = assay: Cytotoxicity in human HepG2 cells assessed as reduction in cell viability incubated for 48 hrs by MTT assay; conditions: HepG2, 48 h; how it was run: as §1
MCF7 = assay: Cytotoxicity in human MCF7 cells assessed as reduction in cell viability incubated for 48 hrs by MTT assay; conditions: MCF7, 48 h; how it was run: as §1
A549 = assay: Cytotoxicity in human A549 cells assessed as reduction in cell viability incubated for 48 hrs by MTT assay; conditions: A549, 48 h; how it was run: as §1

Compound | IC50 (A-375) | IC50 (OVCAR-3) | IC50 (HeLa) | IC50 (Caov-3 cell line) | IC50 (HepG2) | IC50 (MCF7) | IC50 (A549)
Cc1ncc([N+](=O)[O-])n1CCOC(=O)NC(Nc1ccc2ccccc2n1)C(Cl)(Cl)Cl (configuration not stated) | 14 µM | 90.1 µM | 9.1 µM | 72.6 µM | 22.7 µM | 99.6 µM | 47.5 µM
Nc1ncnc2c1cnn2C(NC(=O)OCCN1CCOCC1)C(Cl)(Cl)Cl (configuration not stated) | 1.2 µM | 0.8 µM | < 10 µM | 1 µM | 19.5 µM | 19.3 µM | 13.4 µM
Cc1ncc([N+](=O)[O-])n1CCOC(=O)NC(n1cnc2c(Cl)nc(F)nc21)C(Cl)(Cl)Cl (configuration not stated) | 121 µM | > 300 µM | > 300 µM | > 300 µM | 55.1 µM | 62.1 µM | > 300 µM
Cc1ccnc(NC(NC(=O)OCCn2c([N+](=O)[O-])cnc2C)C(Cl)(Cl)Cl)n1 (configuration not stated) | 37.5 µM | 164 µM | 94.7 µM | 155 µM | 31.2 µM | 152 µM | 27.3 µM
Nc1nc(F)nc2c1ncn2C(NC(=O)OCCc1ccccn1)C(Cl)(Cl)Cl (configuration not stated) | 0.4 µM | 0.8 µM | 3 µM | 1.1 µM | 1 µM | 1 µM | 3.5 µM
Cc1ncc([N+](=O)[O-])n1CCOC(=O)NC(Nc1nccc2ccccc12)C(Cl)(Cl)Cl (configuration not stated) | 37.3 µM | 61.4 µM | > 300 µM | 81.1 µM | 46.8 µM | > 300 µM | > 300 µM
CCOC(=O)NC(n1cnc2c(N)nc(Cl)nc21)C(Cl)(Cl)Cl (configuration not stated) | 125 µM | 132 µM | 152 µM | 92.9 µM | 59 µM | 87.2 µM | 59.7 µM
Cc1ncc([N+](=O)[O-])n1CCOC(=O)NC(n1cnc2c(N)ncnc21)C(Cl)(Cl)Cl (configuration not stated) | 182 µM | > 300 µM | > 300 µM | > 300 µM | > 300 µM | > 300 µM | > 300 µM
O=C(NC(Nc1ncnc2c1cnn2C(NC(=O)OCCc1ccccn1)C(Cl)(Cl)Cl)C(Cl)(Cl)Cl)OCCc1ccccn1 (configuration not stated) | > 300 µM | > 300 µM | 110 µM | 146 µM | 81.3 µM | 162 µM | 53.7 µM
Cc1ncc([N+](=O)[O-])n1CCOC(=O)NC(Nc1nccc(=O)[nH]1)C(Cl)(Cl)Cl (configuration not stated) | > 300 µM | > 300 µM | > 300 µM | > 300 µM | > 300 µM | > 300 µM | > 300 µM
O=C(NC(n1ncc2c(O)ncnc21)C(Cl)(Cl)Cl)OCCc1ccccn1 (configuration not stated) | > 300 µM | > 300 µM | > 300 µM | > 300 µM | 271 µM | > 300 µM | > 300 µM
Cc1ncc([N+](=O)[O-])n1CCOC(=O)NC(n1cnc2c(Cl)nc(N)nc21)C(Cl)(Cl)Cl (configuration not stated) | > 300 µM | > 300 µM | 57.3 µM | > 300 µM | > 300 µM | > 300 µM | > 300 µM
COc1ccnc(NC(NC(=O)OCCn2c([N+](=O)[O-])cnc2C)C(Cl)(Cl)Cl)n1 (configuration not stated) | 44.1 µM | 198 µM | 128 µM | 157 µM | 79.8 µM | 186 µM | 264 µM
Cc1ncc([N+](=O)[O-])n1CCOC(=O)NC(Nc1nccc(Cl)n1)C(Cl)(Cl)Cl (configuration not stated) | 20 µM | > 300 µM | > 300 µM | > 300 µM | > 300 µM | > 300 µM | 94.9 µM
Nc1nc(Cl)nc2c1ncn2C(NC(=O)OCc1ccccc1)C(Cl)(Cl)Cl (configuration not stated) | > 300 µM | 37.9 µM | > 300 µM | 65 µM | > 300 µM | 138 µM | 78.5 µM
Cc1ncc([N+](=O)[O-])n1CCOC(=O)NC(Nc1nc(Cl)cc(Cl)n1)C(Cl)(Cl)Cl (configuration not stated) | 8.1 µM | 17 µM | 15.6 µM | 22.5 µM | 23.3 µM | 32.4 µM | 49.5 µM
Cc1ncc([N+](=O)[O-])n1CCOC(=O)NC(n1cnc2c(NC(=O)c3ccccc3)ncnc21)C(Cl)(Cl)Cl (configuration not stated) | > 300 µM | 225 µM | > 300 µM | > 300 µM | > 300 µM | > 300 µM | 244 µM
CCOC(=O)NC(n1cnc2c(N)nc(F)nc21)C(Cl)(Cl)Cl (configuration not stated) | 1.8 µM | 0.5 µM | 0.9 µM | 0.6 µM | 1.4 µM | 0.8 µM | 0.5 µM
Cn1c([N+](=O)[O-])cnc1COC(=O)NC(n1cnc2c(N)nc(Cl)nc21)C(Cl)(Cl)Cl (configuration not stated) | 1.2 µM | 70.4 µM | 51.2 µM | 64.3 µM | 43.8 µM | 53.3 µM | 61.4 µM
Cc1ncc([N+](=O)[O-])n1CCOC(=O)NC(Nc1nccc(N)n1)C(Cl)(Cl)Cl (configuration not stated) | > 300 µM | > 300 µM | > 300 µM | > 300 µM | > 300 µM | > 300 µM | > 300 µM
Cc1ncc([N+](=O)[O-])n1CCOC(=O)NC(n1cnc2ccccc21)C(Cl)(Cl)Cl (configuration not stated) | > 300 µM | > 300 µM | 214 µM | > 300 µM | > 300 µM | > 300 µM | > 300 µM
Cn1c([N+](=O)[O-])cnc1COC(=O)NC(n1cnc2c(N)nc(F)nc21)C(Cl)(Cl)Cl (configuration not stated) | 2.7 µM | 0.6 µM | 0.2 µM | 0.3 µM | 3.8 µM | 1.5 µM | 0.5 µM
Nc1nc(N)c2ncn(C(NC(=O)OCCN3CCOCC3)C(Cl)(Cl)Cl)c2n1 (configuration not stated) | 94.7 µM | 11.5 µM | 47.5 µM | 10.5 µM | 8.6 µM | 125 µM | 47.2 µM
CC(=O)Nc1nc2c(ncn2C(NC(=O)OCCn2c([N+](=O)[O-])cnc2C)C(Cl)(Cl)Cl)c(=O)[nH]1 (configuration not stated) | > 300 µM | > 300 µM | > 300 µM | > 300 µM | > 300 µM | > 300 µM | > 300 µM
Cc1ncc([N+](=O)[O-])n1CCOC(=O)NC(n1cnc2c(N)nc(Cl)nc21)C(Cl)(Cl)Cl (configuration not stated) | 246 µM | 131 µM | 218 µM | 144 µM | 7.3 µM | > 300 µM | 160 µM
Cc1ncc([N+](=O)[O-])n1CCOC(=O)NC(Nc1cc2ccccc2cn1)C(Cl)(Cl)Cl (configuration not stated) | 12.5 µM | 109 µM | 38.9 µM | 95.2 µM | 26 µM | 141 µM | 84.3 µM
